Key:
CCRF-CEM [1] = assay: The compound was tested for inhibitory activity against HIV-1; assay type: functional, cell-based; details: Homo sapiens
CCRF-CEM [2] = assay: Tested for cytotoxicity in CEM cells; assay type: functional; details: Homo sapiens
[3] = molecular target: T1, Human immunodeficiency virus type 1 integrase (Human immunodeficiency virus 1, UniProt Q7ZJM1); assay: Inhibition of the 3'-end joining activity of HIV-1 integrase
Method in brief: (§1)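 Then 20 nM 5′-32P-labeled linear oligonucleotide substrate added and incubated a further 1 h. Products separated on denaturing 20% polyacrylamide/urea gel and quantified by phosphorimaging. IC50 read from a plot of percent inhibition versus concentration.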

[4] = molecular target: T1, Human immunodeficiency virus type 1 integrase; assay: Inhibition of the 3'-processing activity of HIV-1 integrase; method in brief: as §1
CCRF-CEM [5] = assay: The compound was tested for cytotoxicity against HIV-1 infected CEM cells; assay type: functional; details: Homo sapiens
CCRF-CEM [6] = assay: The compound was tested for inhibitory activity against HIV-1 infected CEM cells; assay type: functional, cell-based; details: Homo sapiens

T1 sequence (Q7ZJM1 whole entry): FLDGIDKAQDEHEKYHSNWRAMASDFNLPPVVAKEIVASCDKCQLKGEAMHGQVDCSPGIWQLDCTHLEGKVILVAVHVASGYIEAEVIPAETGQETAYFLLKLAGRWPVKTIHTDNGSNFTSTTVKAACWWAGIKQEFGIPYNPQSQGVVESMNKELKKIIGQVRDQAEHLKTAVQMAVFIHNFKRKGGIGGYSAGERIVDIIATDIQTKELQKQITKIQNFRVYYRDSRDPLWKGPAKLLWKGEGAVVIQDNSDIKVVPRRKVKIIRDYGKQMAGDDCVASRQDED

Row | Structure (SMILES) | EC50 (CCRF-CEM [1]) [µM] | CC50 (CCRF-CEM [2]) [µM] | IC50 [3] [µM] | IC50 [4] [µM] | CC50 (CCRF-CEM [5]) [µM] | EC50 (CCRF-CEM [6]) [µM]
1 | COc1cc2c(cc1OC)C(=O)N1CCCC1CS2 (stereo unspecified) | > 200 | > 200 | > 1000 | > 1000 | – | –
2 | COc1ccc2c(c1)C(=O)N1CSCC1C(=O)S2 (stereo unspecified) | > 200 | > 200 | 155 | 155 | – | –
3 | Cc1ccc2c(c1)C(=O)N1CCSC1C(=O)S2 (stereo unspecified) | – | – | 55 | 64 | – | –
4 | O=C1Sc2ccc(Cl)cc2C(=O)N2C[S+]([O-])CC12 (stereo unspecified) | – | – | 280 | 260 | – | –
5 | CC(=O)OC1Sc2ccccc2C(=O)N2CCCC12 (stereo unspecified) | > 200 | > 200 | > 1000 | > 1000 | – | –
6 | O=C1Sc2ccc(Cl)cc2C(=O)N2CSCC12 (stereo unspecified) | > 100 | > 100 | 160 | 158 | – | –
7 | O=C1Sc2ccccc2C(=O)N2CCSC12 (stereo unspecified) | – | – | 146 | 110 | > 200 | 107
8 | COC1Sc2ccccc2C(=O)N2CCCC12 (stereo unspecified) | > 200 | > 200 | > 1000 | > 1000 | – | –
9 | O=C1Sc2ccccc2C(=O)N2CCCCC12 (stereo unspecified) | > 200 | > 200 | 343 | 406 | – | –
10 | O=C1Sc2ccccc2Cn2cccc21 | 146 | > 200 | 300 | 590 | – | –
11 | O=C1c2ccccc2SC(O)C2CCCN12 (stereo unspecified) | > 200 | > 200 | > 1000 | > 1000 | – | –
12 | COc1cc2c(cc1OC)C(=O)N1CCCC1C(=O)S2 (stereo unspecified) | > 200 | > 200 | > 1000 | > 1000 | – | –
13 | O=C1Sc2ccccc2C(=O)N2COCC12 (stereo unspecified) | – | – | > 333 | > 333 | – | –
14 | CN1CCN(Cc2ccc3n2Cc2ccccc2SC3c2ccccc2)CC1 (stereo unspecified) | – | – | > 1000 | > 1000 | – | –
15 | COc1cc2c(cc1OC)C(=O)N1CSCC1C(=O)S2 (stereo unspecified) | > 50 | > 50 | 333 | 670 | – | –
16 | O=C1Sc2ccc(Cl)cc2C(=O)N2CCSC12 (stereo unspecified) | > 50 | > 50 | 120 | 151 | – | –

Row | Structure (SMILES) | EC50 (CCRF-CEM [1]) [µM] | CC50 (CCRF-CEM [2]) [µM] | IC50 [3] [µM] | IC50 [4] [µM] | CC50 (CCRF-CEM [5]) [µM] | EC50 (CCRF-CEM [6]) [µM]
17 | O=C1Sc2ccccc2C(=O)N2CSCC12 (stereo unspecified) | > 200 | > 200 | 227 | 208 | – | –
18 | O=C1Sc2ccc(Br)cc2C(=O)N2CCSC12 (stereo unspecified) | – | – | 48 | 58 | – | –
19 | O=C1Sc2ccccc2C(=O)N2C[S+]([O-])CC12 (stereo unspecified) | – | – | 215 | 200 | – | –
20 | O=C1c2ccccc2SC(O)(c2ccccc2)C2CCCN12 (stereo unspecified) | – | – | > 1000 | > 1000 | – | –
21 | O=C1Sc2cc3ccccc3cc2C(=O)N2CSCC12 (stereo unspecified) | 280 | > 316 | 100 | 92 | – | –
22 | Cc1ccc2c(c1)C(=O)N1CSCC1C(=O)S2 (stereo unspecified) | – | 35 | 63 | 52 | – | –
23 | O=C1Sc2cc([N+](=O)[O-])ccc2C(=O)N2CSCC12 (stereo unspecified) | > 50 | > 50 | 100 | 90 | – | –
24 | CN(C)Cc1ccc2n1Cc1ccccc1SC2c1ccc(F)cc1 (stereo unspecified) | – | – | > 1000 | > 1000 | – | –
25 | O=C1c2ccccc2SCC2CSC(c3ccccc3)N12 (stereo unspecified) | – | – | 376 | 372 | – | –
26 | CCOC(=O)C1Sc2ccccc2Cn2cccc21 (stereo unspecified) | – | – | > 1000 | > 1000 | – | –
27 | CN1CCN(C2Sc3ccccc3C(=O)N3CCCC23)CC1 (stereo unspecified) | > 125 | > 125 | > 1000 | > 1000 | – | –
28 | O=C1Sc2cc3ccccc3cc2C(=O)N2CCSC12 (stereo unspecified) | 60 | > 316 | 47 | 40 | – | –
29 | O=C1Sc2ccc(Br)cc2C(=O)N2CSCC12 (stereo unspecified) | > 200 | > 200 | 74 | 87 | – | –
30 | COc1ccc2c(c1)C(=O)N1C[S+]([O-])CC1C(=O)S2 (stereo unspecified) | – | – | 142 | 84.5 | – | –
31 | Cc1ccc2c(c1)C(=O)N1CC[S+]([O-])C1C(=O)S2 (stereo unspecified) | > 100 | > 100 | 590 | 590 | – | –
